Bioassay records as filed in PubChem BioAssay.
Hits are enriched below; roughly 2.1% of the tested compounds scored in any of these assays.
IEC-6 cytotox: kills IEC-6 intestinal cells in KLF5 counter-screen | AID 1825 | inhibition, % at 5 µM | actives 0.78% (n = 290,000) | IEC-6 cytotoxicity, luminescence viability;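 also: 0% = plate median of test compound wells and 100% = cytotoxic reference compound wells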
BaF3 parental: counter-screen for JAK2V617F inhibitors: parental Ba/F3 viability inhibitors | actives 1.1% (n = 220,000) | CellTiter-Glo ATP luminescence | inhibition, % at 5.6 µM;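 active = inhibition above a per-campaign cutoff, the mean inhibition of all tested compounds plus 3 SD, cut at about 27% in these data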;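 also: 0% = DMSO wells and 100% = JAK Inhibitor I control wells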
KLF5 inhibitor: kruppel-like factor 5 inhibition | inhibition, % at 5 µM | actives 0.23% (n = 290,000) | DLD-1 KLF5 promoter-luciferase reporter, luminescence;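 active = inhibition above a per-plate limit of that plate's mean compound inhibition plus 3 SD, cut at about 60% in these data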;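 also: 0% = DMSO wells and 100% = LY294002 at 200 µM; higher means less KLF5 promoter-driven luciferase light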
MT stabilize HCS: microtubule stabilization, imaging screen; AID 2205; HeLa tubulin immunostaining HCS, 24 h; share of cells brighter than vehicle mean+2SD; % tubulin-high responders, % at 10 µM; actives 0.83% (n = 200,000);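 active = plate Z-score above 3 for both tubulin-high and condensed-nucleus cell shares, with cell loss under 80%, at 10 µM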;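 also: anti alpha tubulin signal scored within the nucleus-defined area of each cell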
bCat nuc transl: alters nuclear translocation of beta-catenin in HeLa cells; immunofluorescence imaging; nuclear translocation activity, % at 5 µM; actives 0.3% (n = 190,000); AID 1665;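 active = nuclear translocation activity above 50% at 5 µM, with a well cell count of 50 or more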;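 also: per-cell ratio of nuclear to cytoplasmic median beta-catenin stain intensity; plate controls were DMSO negative control for no effect and GSK-3 inhibitor IX positive control for full effect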
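Test system: human HeLa cells, native beta-catenin. Compound dosing: 5 µM primary single dose, 0.1% DMSO, 0.02–20 µM confirmation series. Incubation: compound exposure 24 h at 37°C. Detection: beta-catenin immunostaining with DAPI counterstain, 20x imaging, 6 fields/well. Read-out basis: Nuclear/cytoplasmic beta-catenin signal ratio, % activation.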
Ba/F3 V617F tox: loss of viability in JAK2V617F-driven Ba/F3 cells. Ba/F3 EpoR-JAK2V617F viability, ATP luminescence. inhibition, % at 5.6 µM. actives 1.1% (n = 220,000);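 active = inhibition above the campaign mean plus 3 SD over all tested compounds, cut at about 24% in these data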;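 also: cytokine-independent growth of Ba/F3 cells driven by EpoR plus mutant JAK2; 0% = DMSO-treated cells and 100% = JAK inhibitor I control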
IEC-6 tox confirm: confirmation of cytotoxic compounds in rat IEC-6 intestinal epithelial cells. AID 1907. IEC-6 rat intestinal epithelial viability, luminescence. shares compounds with IEC-6 cytotox. inhibition, % at 5 µM. actives 63% (n = 1,900);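 also: 0% = vehicle and 100% = reference cytotoxic drug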
* = called active by the depositor; . = no result shown. Rule as the data show it, unless noted: active = inhibition above about 22%; inactive = the rest.

SMILES	IEC-6 cytotox	BaF3 parental	KLF5 inhibitor	MT stabilize HCS	bCat nuc transl	Ba/F3 V617F tox	IEC-6 tox confirm
N#Cc1c(-c2cccs2)cc(-c2cccs2)[nH]c1=O	-1.5	-1.8	-14.5	.	-0.4	-3.4	.
CN1CCC(NCCC(c2ccc(F)cc2)c2ccc(Cl)cc2)CC1 (centres undefined)	49.3*	.	-29.5	.	.	.	100.1*
CC(=O)C(C(c1ccccc1)c1c[nH]c2ccccc12)[N+](=O)[O-] (centres undefined)	32.2*	.	21.8	.	.	.	20.9
O=C(CCc1ccccc1)NCc1ccc2c(c1)OCO2	2.6	.	-35.1	.	.	.	.
CCOC(=O)C1=C(O)/C(=C\c2ccc(CNC(=O)C(=O)Nc3ccccc3)o2)N=C1C	-9.2	3.7	-5.7	2.5	3.5	2.0	.
COC(=O)c1ccccc1NC1=C/C(=N\S(=O)(=O)c2ccc(C(=O)O)cc2)c2ccccc2C1=O	28.1*	.	-6.2	.	.	.	12.9
CCOc1ccccc1C(=O)N(CCC(=O)OC)c1ccccn1	2.2	4.8	-31.2	2.3	0.5	3.4	.
O=C(N/N=C/c1c[nH]c2ccccc12)c1cc(Br)ccc1O	0.7	.	-45.5	.	.	.	.
Cc1cc(NC(=O)c2ccc([N+](=O)[O-])o2)ccc1NC(=O)c1ccco1	86.7*	78.3*	9.8	29.9	-1.3	83.0*	25.3*
C/C(=N\NC(=O)COc1ccccc1-c1ccccc1)c1ccc(O)cc1O	74.1*	-11.3	50.5	.	-0.8	3.9	42.2*
O=C(Nc1nc(-c2ccccn2)cs1)c1ccc2c(c1)OCCO2	28.5*	-2.3	-98.5	3.9	-2.2	-0.7	19.8
CC(C)c1ccc(O)c(NC(=S)NC(=O)c2cccnc2)c1	34.3*	3.7	17.8	4.0	0.3	2.9	-2.8
Cc1ccc(S(=O)(=O)N2CCN(CC(=O)N/N=C\c3ccc(Cl)c([N+](=O)[O-])c3)CC2)cc1	-1.9	10.1	10.9	4.0	0.4	-0.8	.
Clc1ccc(CSc2nncn2-c2ccc3c(c2)OCCO3)cc1	32.3*	1.9	2.3	.	25.6	6.3	30.8*
Cc1cc(C(=O)CSc2cccc[n+]2[O-])c(C)n1-c1ccc(OC(F)F)cc1	27.1*	-1.9	-52.5	.	0.2	3.8	-1.0
CC(=O)N(/N=C/c1ccc(C)cc1)c1nc(CCl)cs1	-5.3	.	-5.8	.	.	.	.
O=C(NCCN1CCOCC1)C(=O)NCC1OCCCN1S(=O)(=O)c1ccc(F)cc1 (centres undefined)	7.0	.	-8.9	.	.	.	.
COc1ccc(OCC(=O)Nc2cccc(C(=O)Nc3ccccc3C(=O)O)c2)cc1	-9.3	-2.1	-7.3	3.9	0.1	-4.9	.
O=C(N/N=C/c1c[nH]c2ccccc12)c1ccccc1	0.0	.	-68.5	.	.	.	.
Cc1cccc(NS(=O)(=O)c2ccc(-c3cnc(C4CC4)o3)cc2)c1C	87.9*	.	37.8	.	.	.	58.3*
Cc1cc(C)nc(NC(=O)c2ccc([N+](=O)[O-])o2)n1	4.3	10.0	-26.4	2.0	8.0	3.3	.
O=[N+]([O-])c1ccc(Oc2cccc3cccnc23)c([N+](=O)[O-])c1	7.7	7.0	-17.8	7.2	3.2	-0.7	.
CCOc1cc(-c2nccc3cc(OC)c(OC)cc23)cc(OCC)c1OCC	-1.4	.	-117.2	.	.	.	.
CN(C)CCCN(C(=O)c1ccco1)c1nc2cc3c(cc2s1)OCO3	44.9*	.	-21.9	.	.	.	21.0
O=C1CN(C(=O)COc2cccc(F)c2)c2ccccc2N1	-6.2	-1.4	-8.4	7.1	-1.4	-6.0	.
SMILES	IEC-6 cytotox	BaF3 parental	KLF5 inhibitor	MT stabilize HCS	bCat nuc transl	Ba/F3 V617F tox	IEC-6 tox confirm
CCN(CC(=O)NCc1ccc(F)cc1)C(=O)/C=C/c1ccc(OC)c(S(=O)(=O)NC(C)C)c1	72.9*	.	48.0	.	.	.	49.9*
CCCCn1c(=N)n(CC(O)COc2ccccc2)c2ccccc21 (centres undefined)	0.9	7.2	-10.1	4.8	-4.0	3.8	.
CC1CCN(Cc2ccc(-c3nnn(CC(=O)Nc4ccccc4Cl)n3)cc2)CC1	33.5*	2.8	5.4	1.7	-2.2	-1.7	25.7*
O=C(Nc1nc(NC(=O)c2ccco2)n(-c2ccccc2)n1)c1ccccc1	26.2*	50.9*	47.9	1.3	0.9	36.0*	41.1*
CCN(CC)c1ccc(NC(=O)c2c(OC)cccc2OC)c(C)c1	2.4	-0.4	-39.4	2.1	-1.9	-3.0	.
CCCn1c(SCC(=O)Nc2ccccc2OC)nnc1-c1ccco1	35.2*	.	39.1	.	.	.	16.3
COc1ccc(OC)c(C(=O)c2ccc(C(=O)c3cc(OC)ccc3OC)cc2)c1	1.6	0.2	-37.7	2.5	-1.4	-4.2	.
O=C1CN(C(=O)/C=C/c2ccccc2F)c2ccccc2N1	0.3	2.4	-55.4	6.2	-2.0	-4.6	.
O=C(Cc1ccc(Br)cc1)NCc1ccccc1	59.6*	.	35.2	.	.	.	44.7*
Nc1nccc(-c2nn(-c3ccc(Cl)cc3)ccc2=O)n1	2.2	0.0	-1.7	.	-2.1	-5.3	.
N#CC1=C(N)Oc2cc(O)ccc2C1c1cccs1 (centres undefined)	-5.3	5.1	-11.3	1.2	0.8	-3.4	.
COc1ccccc1C(=O)N1CCN(c2cccc(Cl)c2)CC1	77.4*	82.6*	60.0	31.1*	56.4*	80.1*	54.6*
O=c1oc2ccccc2c(Nc2cccc3cccnc23)c1[N+](=O)[O-]	61.4*	6.2	-6.9	5.8	1.2	2.0	-5.9
COc1ccc(S(=O)(=O)N2CCCc3ccccc32)cc1OC	4.2	0.6	-29.3	.	0.0	-0.8	.
N#CC1=C(N)Oc2cc(N)ccc2C1c1cccc(F)c1 (centres undefined)	51.0*	.	37.7	.	.	.	41.7*
O=C(Nc1nc2ccccc2[nH]1)c1ccc(F)cc1	6.5	8.4	-15.1	3.5	1.2	3.6	.
COc1ccc(-c2cn(-c3ccc(OC)cc3)c3[n+]2-c2ccccc2CC3)cc1	24.7*	77.0*	-30.7	3.8	-0.6	94.7*	26.4*
CCc1ccc(S(=O)(=O)Nc2cc3c(cc2C)n(C)c(=O)n3C)cc1	47.8*	.	40.2	.	.	.	39.9*
O=[N+]([O-])c1ccc(P(=O)(Cc2ccccc2)c2ccccc2O)cc1 (centres undefined)	0.1	.	-22.5	.	.	.	.
